# Published values gathered from unrelated publications.
# Protocols differ between the studies behind these lines.
SMILES,host,sample,route,dose,setting,AUC(0-t)
Cc1ccc(NC(=O)c2ccc(CN3CCN(C)CC3)cc2)cc1Nc1nccc(-c2cncc(-c3oncc3C)c2)n1,male C57BL/6 mouse,brain,oral,100 mg/kg/day,,1170 ng·h/mL
CC[C@H](C)[C@@H]1NC(=O)[C@@](C)(NC(=O)[C@H](CCCNC(=N)N)NC(=O)[C@H](CC(C)C)NC(=O)[C@@H](NC(=O)[C@H](CCC(N)=O)NC(=O)[C@H](CC(C)C)NC(C)=O)[C@@H](C)O)CCCC=CCCC[C@@](C)(C(=O)N[C@@H](CC(C)C)C(=O)N[C@@H](Cc2ccc3ccccc3c2)C(N)=O)NC(=O)[C@H](CCCNC(=N)N)NC(=O)[C@H](CCC(N)=O)NC1=O,male BALB/c mouse,plasma,intravenous,5 mg/kg,,124000 ng·h/mL
Cc1nc(-c2cnc(NC(C)C)n(C)c2=O)ccc1Oc1ccnc(-c2cnn(C)c2)c1,female mouse,plasma,oral,3.75 mg/kg,single dose,29000 ng·h/mL
CCOc1ccc(Cc2cc([C@@H]3O[C@H](CO)[C@@H](O)[C@H](O)[C@H]3O)ccc2Cl)cc1,male C57BL/6 mouse,plasma,intravenous,1 mg/kg,,680 ng·h/mL
CSc1cc(Oc2ccnc3[nH]c(=O)cnc23)ccc1NC(=O)Nc1cc(C(C)(C)C)nn1-c1ccccc1,BALB/c mouse,plasma,oral,10 mg/kg,,275 µM·h
O=S(=O)(c1ccc(-c2ccc3nccc(Nc4ccncn4)c3c2)cc1)N1CCOCC1,female BALB/c mouse,plasma,intraperitoneal,10 mg/kg,,9510 ng·h/mL
COc1cc(OC)c2nccc(N3CCc4c(cc(Cn5ccnc5)cc4-c4cn(C)nc4C(F)(F)F)C3=O)c2c1,male CD-1 mouse,plasma,intravenous,3 mg/kg,,803 ng·h/mL
CC(C)OC(=O)c1sc(Nc2ncccn2)nc1-c1cnccn1,male CD-1 mouse,plasma,oral,2.5 mg/kg,,54 ng·h/mL
C=CC(=O)N1CC2CC(n3nc(-c4ccc(C(=O)Nc5ccccn5)cc4)c4c(N)ncnc43)CC2C1 (stereo not shown),SCID mouse,plasma,oral,0.2 mg/kg,,8.63 ng·h/mL
Cc1ccc2cncc(N3CCc4c(cc(Cn5ccnc5)cc4-c4cn(C)nc4C(F)(F)F)C3=O)c2c1,male CD-1 mouse,plasma,oral,10 mg/kg,,4420 ng·h/mL
CN1CCN(c2nccc3nc(-c4ccc(F)c(F)c4)[nH]c23)CC1,mouse,blood,oral,5 mg/kg,,3.25 µM·h
COc1ccc2nc(-c3ccccn3)c(N(C)c3ccc(F)cc3)n2c1,male CD-1 mouse,plasma,oral,50 mg/kg,fasted,953 ng·h/mL
COc1ccc(C(O)COc2ccc(-c3csc(-c4ccc(OCC(O)c5ccc(OC)c(OC)c5)cc4)n3)cc2)cc1OC (stereo not shown),C57BL/6 mouse,plasma,oral,30 mg/kg,,34000 ng·h/mL
Cc1c(C(=O)NN2CCCCC2)nn(-c2ccc(Cl)cc2Cl)c1-c1ccc(Cl)cc1,mouse,plasma,oral,20 µmol/kg,single dose,9 µM·h
CN1CCC[C@H](CN2c3ccccc3Sc3ccccc32)C1.Cl,mouse,plasma,oral,64 mg/kg,single dose,6010 ng·h/mL
COc1nc(-c2cc(C)c(N[C@@H](C)c3ccc(F)cc3)nn2)ccc1-n1cnc(C)c1,male CD-1 mouse,plasma,oral,5 mg/kg,single dose,12700 ng·h/mL
CNCCN(C)c1cc(C#N)cc(CCc2cc(C)cc(N)n2)c1,male BALB/c mouse,plasma,intravenous,2 mg/kg,,180 ng·h/mL
Fc1ccc(-c2nc3c(N4CCC(CN5CCOCC5)CC4)nccc3[nH]2)cc1F,BALB/c mouse,blood,oral,20 mg/kg,,34.6 µM·h
CNC(=O)c1cc(OC)cc2c(N3CCc4c(cc(Cn5ccnc5)cc4-c4cn(C)nc4C(F)(F)F)C3=O)ccnc12,male CD-1 mouse,plasma,oral,50 mg/kg,,144000 ng·h/mL
